The text below walks through data of ChEMBL document CHEMBL1139532, “Synthesis and monoamine transporter binding properties of 3alpha-(substituted phenyl)nortropane-2beta-carboxylic acid methyl esters. Norepinephrine transporter selective compounds” (J Med Chem, 2005).

The target in assay [1] is T1, Norepinephrine transporter (Rattus norvegicus, UniProt Q9WTR4). Description: Displacement of [3H]nisoxetine from norepinephrine transporter (NET) of rat cerebral cortex. Type of assay: tissue-based. Put shortly: (§1)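 Male Sprague-Dawley rat (200-250 g) cerebral cortex, 8 mg per tube, in 50 mM Tris, 120 mM NaCl, 5 mM KCl, pH 7.4 at 4 °C, with [3H]nisoxetine and 10 test concentrations. 1 µM desipramine defines nonspecific binding. GF/B filtration, ice-cold washes.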
On the technique in general: Displacement assays read how much labelled ligand stays bound in the presence of the test substance.

The target of assay [2] is T2, Sodium-dependent serotonin transporter (Rattus norvegicus, UniProt P31652). In words: Inhibition of [3H]paroxetine binding to rat cortex serotonin transporter. Put shortly: (§2)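 Male Sprague-Dawley rat (200-250 g) brain tissue, 1.5 mg original wet weight, in 50 mM Tris, 120 mM NaCl, 5 mM KCl, pH 7.4, with 0.2 nM [3H]paroxetine and 10 test concentrations, 90 min at room temperature. 1 µM citalopram defines nonspecific binding. GF/B filtration.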

For assay [3], the target named is T2, Sodium-dependent serotonin transporter. Description: Displacement of [3H]paroxetine from serotonin transporter (5-HT) of rat cerebral cortex. Type of assay: tissue-based. Put shortly: as §2
Assay [4] deals with Sodium-dependent dopamine transporter (Rattus norvegicus, UniProt P23977). In words: Inhibition of [3H]WIN-35428 binding to rat striatal dopamine transporter.
Assay [5] concerns the target T1, Norepinephrine transporter. Description: Inhibition of [3H]nisoxetine binding to rat cerebral cortex norepinephrine transporter. Type of assay: tissue-based. Put shortly:
as §1

Chain of Sodium-dependent dopamine transporter (P23977 whole entry): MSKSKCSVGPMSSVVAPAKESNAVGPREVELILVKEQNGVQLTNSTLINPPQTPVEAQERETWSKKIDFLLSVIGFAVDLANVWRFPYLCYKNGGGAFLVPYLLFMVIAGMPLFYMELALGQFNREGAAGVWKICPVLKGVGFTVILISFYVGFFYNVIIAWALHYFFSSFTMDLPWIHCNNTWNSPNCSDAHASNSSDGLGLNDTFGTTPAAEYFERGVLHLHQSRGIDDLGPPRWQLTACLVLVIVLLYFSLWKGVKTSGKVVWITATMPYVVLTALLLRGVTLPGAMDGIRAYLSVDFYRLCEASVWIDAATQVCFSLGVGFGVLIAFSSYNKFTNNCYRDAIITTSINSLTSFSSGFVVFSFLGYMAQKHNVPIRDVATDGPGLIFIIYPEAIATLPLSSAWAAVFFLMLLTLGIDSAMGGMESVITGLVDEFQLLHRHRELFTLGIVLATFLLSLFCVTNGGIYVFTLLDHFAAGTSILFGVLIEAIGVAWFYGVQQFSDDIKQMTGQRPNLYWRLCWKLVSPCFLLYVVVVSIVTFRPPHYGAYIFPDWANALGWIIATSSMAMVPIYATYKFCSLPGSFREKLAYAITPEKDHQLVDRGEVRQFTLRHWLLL
T2 sequence (P31652 whole entry): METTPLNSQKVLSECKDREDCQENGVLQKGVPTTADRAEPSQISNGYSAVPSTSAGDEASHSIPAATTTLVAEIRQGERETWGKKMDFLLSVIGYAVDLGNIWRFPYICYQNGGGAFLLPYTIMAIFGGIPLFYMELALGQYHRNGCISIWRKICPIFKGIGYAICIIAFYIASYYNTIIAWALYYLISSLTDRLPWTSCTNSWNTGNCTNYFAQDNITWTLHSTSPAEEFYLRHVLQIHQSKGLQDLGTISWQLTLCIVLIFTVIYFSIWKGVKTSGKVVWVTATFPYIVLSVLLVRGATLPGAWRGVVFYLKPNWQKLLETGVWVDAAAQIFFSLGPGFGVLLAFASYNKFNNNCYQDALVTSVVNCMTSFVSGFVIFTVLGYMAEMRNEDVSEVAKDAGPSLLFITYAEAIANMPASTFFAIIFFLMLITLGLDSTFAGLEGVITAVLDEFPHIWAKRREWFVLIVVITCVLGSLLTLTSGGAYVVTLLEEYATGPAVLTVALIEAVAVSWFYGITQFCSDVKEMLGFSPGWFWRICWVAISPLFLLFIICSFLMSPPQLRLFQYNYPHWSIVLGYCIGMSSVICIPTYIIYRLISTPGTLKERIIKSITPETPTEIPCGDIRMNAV
T1 sequence (Q9WTR4 whole entry): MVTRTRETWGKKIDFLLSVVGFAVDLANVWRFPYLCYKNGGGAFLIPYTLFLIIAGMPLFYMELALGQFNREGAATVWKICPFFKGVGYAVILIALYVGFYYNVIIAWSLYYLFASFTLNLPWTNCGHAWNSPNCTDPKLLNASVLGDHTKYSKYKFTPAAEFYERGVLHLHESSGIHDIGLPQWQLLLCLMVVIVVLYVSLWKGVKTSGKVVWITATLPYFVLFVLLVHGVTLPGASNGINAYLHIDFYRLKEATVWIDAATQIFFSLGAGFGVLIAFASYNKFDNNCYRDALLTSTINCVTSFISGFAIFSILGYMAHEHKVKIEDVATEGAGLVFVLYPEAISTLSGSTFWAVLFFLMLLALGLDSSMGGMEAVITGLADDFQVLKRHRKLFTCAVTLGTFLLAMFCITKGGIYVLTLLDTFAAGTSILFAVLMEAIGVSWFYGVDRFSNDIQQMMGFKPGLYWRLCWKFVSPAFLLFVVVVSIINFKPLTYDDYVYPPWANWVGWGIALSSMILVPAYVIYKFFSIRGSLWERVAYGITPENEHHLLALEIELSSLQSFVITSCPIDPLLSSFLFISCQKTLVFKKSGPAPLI

As a reminder, the Ki is a measure of affinity in units of concentration, obtained from inhibition or displacement. The low end stands for a stronger hold on the target, the high end for a looser hold on the target. As usually defined, the IC50 is the concentration that gives 50% inhibition. High values mean weaker potency, low ones greater potency. Regarding `COC(=O)C1C(c2ccc(C)c(F)c2)CC2CCC1N2C` (centres undefined), the Ki in assay [1] is 0.0224 µM; in assay [3], 0.282 µM. The IC50 in assay [2] was 1.15 µM; in assay [4] it was 0.00738 µM.
Turning to `COC(=O)C1C2CCC(CC1c1ccc(F)c(F)c1)N2` (centres undefined), the Ki in assay [1] was 0.0026 µM; in assay [3], 0.0553 µM. The IC50 in assay [5] is 0.0063 µM; in assay [2] it was 0.226 µM; in assay [4], 0.00561 µM.
For `COC(=O)C1C2CCC(CC1c1cc(F)cc(F)c1)N2` (centres undefined), the inhibition constant (Ki) in assay [1] stood at 0.00205 µM; in assay [3], 0.0137 µM. Moreover, the IC50 in assay [5] was 0.0041 µM; in assay [2] it was 0.0558 µM; in assay [4] it was 0.00235 µM.
With `COC(=O)C1C(c2ccc(F)c(C)c2)CC2CCC1N2C` (centres undefined), the values for the Ki in assay [1] and in assay [3] were 0.074 µM and 0.258 µM, respectively. Besides, the IC50 in assay [5] is 0.148 µM; in assay [2] it was 1.16 µM; in assay [4] it was 0.0137 µM.
For `COC(=O)C1C2CCC(CC1c1cccc(F)c1)N2` (centres undefined), the Ki in assay [1] was 0.004 µM; in assay [3], 0.0268 µM. The IC50 was 0.0097 µM in assay [5], 0.11 µM in assay [2] and 0.00236 µM in assay [4].
Turning to `COC(=O)C1C2CCC(CC1c1ccc(F)c(C)c1)N2` (centres undefined), the Ki is 0.00212 µM in assay [1] and 0.0171 µM in assay [3]. Besides, the IC50 in assay [5] is 0.00423 µM; in assay [2] it was 0.0698 µM; in assay [4] it was 0.00938 µM.
With `COC(=O)C1C2CCC(CC1c1ccc(C)c(F)c1)N2` (centres undefined), the Ki in assay [1] stood at 0.00043 µM; in assay [3] it was 0.0238 µM. Moreover, the IC50 amounted to 0.00086 µM in assay [5], 0.0974 µM in assay [2] and 0.009 µM in assay [4].
